Sampled rows, rich in hits. Any-hit rate of the full collection: about 27%.
CYP2C19 activ – cytochrome P450 2C19 (human) activation. recombinant CYP2C19, luciferin-H EGE luminescence; hits give high values; 0 = fully inhibited enzyme, 1 = untreated enzyme. P33261. AID 1025. activation factor at 5 µM. 96,000 tested, under 10 active;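 active = activation factor of at least 2 at 5 µM in the primary screen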;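 also: 0 = wells with 2.5 mM tranylcypromine and 1 = vehicle-only wells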
HIV Rev-RRE inh – HIV Rev-RRE protein-RNA interaction inhibition; Rev peptide-RRE RNA binding, FRET; inhibition, % at 8 µM; hit rate 0.79% among 97,000; AID 704;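 active = inhibition above the screen-wide mean plus 3 SD, cut at about 35% in these data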;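 also: 0% = median DMSO wells and 100% = median Neomycin B control wells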
Target sequence (P05866 whole entry, looked up): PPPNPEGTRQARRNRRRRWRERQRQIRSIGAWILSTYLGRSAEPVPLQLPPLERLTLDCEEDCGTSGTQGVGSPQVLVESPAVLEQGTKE
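assay system = Cy5-tagged RRE RNA duplex with fluorescein-tagged Rev peptide | incubation = 5 + 15 min at 25 °C | also added = labelled Rev peptide | measure = % inhibition of FRET ratio versus controls | benchmarks = DMSO wells as 0% and neomycin B wells as 100% inhibition | measured by = FRET fluorescence readout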
CYP2C9 inhib – blocks human cytochrome P450 2C9 | AID 777 | CYP2C9 Supersomes, luciferin-H conversion, luminescence | P11712 | inhibition, % at 5 µM | hit rate 20% among 96,000;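 active = blocking of liver enzyme CYP2C9 beyond about 50% at 5 µM, limit read from the data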
CYP2C19 inh – blocks human cytochrome P450 2C19. hit rate 21% among 96,000. CYP2C19 Supersomes, luciferin-H EGE luminescence, 30 min. inhibition, % at 5 µM;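 active = CYP2C19 inhibition above a set limit at 5 µM in the primary screen, cut at about 50% in these data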;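 also: plate controls were negative control wells for no effect and 2.5 mM tranylcypromine positive control for full effect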
CYP2C9 act – CYP2C9 (human) activation | activation factor at 5 µM | P11712 | hit rate 1.4% among 96,000 | recombinant CYP2C9, luciferin-H conversion, luminescence; hits give high values; factor 1 = untreated enzyme, 0 = blocked | AID 1024;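 active = activation factor of 2 or more for CYP2C9 at a 5 µM dose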;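 also: 0 = sulfaphenazole-blocked wells and 1 = vehicle-only wells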
Cav32 inh – inhibitors of human Cav3.2 T-type calcium channel; Cav3.2-expressing cells, Fluo-4 calcium fluorescence FDSS; hits give low values; B-score at 10 µM; hit rate 4% among 100,000; AID 449739;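 active = single-dose well whose peak fluorescence ratio is a statistical outlier from its plate by either plate-standardised score or position-corrected B-score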
Numbers without * were called inactive; nt = not tested or not shown.

SMILES	CYP2C19 activ	HIV Rev-RRE inh	CYP2C9 inhib	CYP2C19 inh	CYP2C9 act	Cav32 inh
COc1ccc(S(=O)(=O)N2CCN(C)CC2)cc1Br	0.7	1	-78	28	1.8	0.85
CC(=O)c1c(C)cc(C)c(CSc2nnc(-c3ccco3)o2)c1C	0.5	10	51*	45	0.5	-3.5
Cc1cc(-n2c(C)cc(C(=O)CSc3ccc4c(c3)OCCO4)c2C)no1	0.1	0	31	89*	0.7	-3.6
CCO[C@@H]1OC(C(=O)N2CCN(Cc3ccc4c(c3)OCO4)CC2)=C[C@H](C2CCCCC2)[C@H]1CCCO	nt	nt	nt	nt	nt	-0.75
CCCc1n[nH]c2c1/C(=N/O)CC(c1ccccc1)C2 (stereo not given)	0.2	2	35	77*	0.6	-0.22
CCCC(c1nnnn1Cc1ccco1)N1CCC(C(N)=O)CC1 (stereo not given)	0.9	4	-9	5	1.1	-0.041
CN(CC(=O)NCc1ccc(Cl)cc1)S(=O)(=O)c1cccc2nsnc12	0.2	4	20	82*	0.8	-0.51
CCn1cc(C(=O)NCc2ccc(C)o2)c2cc(OC)c(OC)cc2c1=O	1	2	13	0	0.9	0.63
COc1ccc(N2C(=O)CSC23C(=O)N2CCCc4cccc3c42)cc1 (stereo not given)	0.9	-3	10	11	0.9	-0.19
COc1cccc(C(=O)OCC(=O)Nc2ccccc2N2CCOCC2)c1	0.6	2	51*	39	0.5	-1.2
COc1ccccc1NC(=O)CSC(N)=O	0.7	5	21	30	0.8	-2.8
COc1ccc(OC)c(NC(=O)c2ccc(-n3cccn3)nc2)c1	1	0	-25	3	1.3	-0.74
O=C1N/C(=N/Nc2ccccc2)S/C1=C\c1ccccc1	0.5	-8	67*	53*	0.3	nt
CC(C)OC(=O)CSc1nc(N)c(C#N)c(-c2ccco2)c1C#N	1.1	13	9	-9	0.9	1.5
Cc1nn(C(C)CC(=O)O)c(C)c1Br (stereo not given)	1.1	3	-1	-9	1	0.12
COc1ccc(S(=O)(=O)Nc2cc(C(=O)NC(C)C)ccc2N2CCOCC2)cc1	0.5	4	58*	54*	0.4	0.0022
O=S(=O)(c1ccccc1Cl)N1CCCC1c1nc(-c2ccccc2Cl)no1 (stereo not given)	0.4	14	13	58*	0.9	-3.6
CN(CC(=O)Nc1ccncc1)S(=O)(=O)c1ccc(Br)cc1	0	-2	77*	100*	0.2	0.37
COc1ccc(-c2nc(CS(=O)CC(=O)NCc3ccc4c(c3)OCO4)c(C)o2)cc1 (stereo not given)	0.6	1	36	36	0.6	-1.3
COc1cc2[nH]c(=O)c(C(=O)NCCCN3CCCCC3)c(O)c2cc1OC	0.5	-2	28	52*	0.7	1.3
COC(=O)CSc1nc(-c2cccs2)ccc1C#N	0.9	14	35	8	0.7	-0.065
CC(C)c1cc(NCC2CCCO2)n2c(nc3ccccc32)c1C#N (stereo not given)	1	9	73*	0	0.3	0.99
COc1ccc(S(=O)(=O)N(CC(C)C)CC(C)C)c2cccnc12	0.6	4	92*	44	0.1	0.011
OC(Cn1cncn1)(c1ccccc1)c1ccccc1	0.5	9	76*	51*	0.2	1
CC(c1ccccc1)n1cc(C(=O)NCCN2CCOCC2)nn1 (stereo not given)	nt	5	nt	nt	nt	0.013
SMILES	CYP2C19 activ	HIV Rev-RRE inh	CYP2C9 inhib	CYP2C19 inh	CYP2C9 act	Cav32 inh
Clc1ccccc1-c1nnn(Cc2ccc(-c3nn[nH]n3)cc2)n1	0.3	-6	86*	68*	0.1	-4.9*
Cc1ccc(CC(=O)NC(C)CCc2ccccc2)cc1 (stereo not given)	0.6	2	71*	37	0.3	-3.4
COc1cc(C2=NOC(C(=O)Nc3ccc(C(C)=O)cc3)C2)cc(OC)c1OC (stereo not given)	1.1	-1	2	-12	1	-0.2
COc1cccc(CNc2nc3nc(C)cc(=O)n3[nH]2)c1	1.1	6	4	-7	1	0.2
CCOC(=O)Cc1ccc(NC(=O)c2ccc(C(C)(C)C)cc2)cc1	0.6	16	1	40	1	-8.1*
CCOC(=O)CC1(c2ccccc2)CCOC(C)(C)C1 (stereo not given)	0.1	2	34	87*	0.7	-0.24
Cc1ccc(S(=O)(=O)NCCN(CCNS(=O)(=O)c2ccc(C)cc2)S(C)(=O)=O)cc1	0.7	6	38	35	0.6	-1.6

Source: PubChem (several laboratories)
